Results from ChEMBL document CHEMBL4689842, “EUbOPEN Chemogenomics Library wave 1” (2021).

System: HEK-293T
Assay: Multiplex assay against HEK293T;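 on Population Tubulin-Different-Phenotype (%): share of the cells with healthy nuclei that show this phenotype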
Type: toxicity, cell-based
Settings: human
In short: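 With compound added, live cells were imaged on a CQ1 microscope at 37°C and 5% CO2; staining with Hoechst33342, BioTracker Green Microtubule Cytoskeleton Dye, MitoTracker Red and Annexin V Alexa Fluor 680 had been done at seeding. The CellPathfinder machine-learning gating scheme split cells into Hoechst high-intensity objects or normal cells, normal cells into healthy, pyknosed or fragmented nuclei, and pyknosed cells into mitotic or apoptotic. The tubulin, mitochondrial-mass and membrane-permeability phenotypes are per cents of healthy-nucleus cells.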

[1] = 12 h, 1 µM, compound concentration 1 uM, replicate 1
[2] = 12 h, 1 µM, compound concentration 1 uM, replicate 2
[3] = 12 h, 10 µM, compound concentration 10 uM, replicate 1
[4] = 12 h, 10 µM, compound concentration 10 uM, replicate 2
[5] = 24 h, 1 µM, compound concentration 1 uM, replicate 1
[6] = 24 h, 1 µM, compound concentration 1 uM, replicate 2
[7] = 24 h, 10 µM, compound concentration 10 uM, replicate 1
[8] = 24 h, 10 µM, compound concentration 10 uM, replicate 2

With `CCCS(=O)(=O)Nc1ccc(F)c(C(=O)c2c[nH]c3ncc(Cl)cc23)c1F` [PLX-4720] the “Population Apoptotic (%)” value [1] was 13%, the “Population Fragmented Nuclei (%)” value [1] was 16% and the “Population Healthy Nuclei (%)” value [1] was 62%. For the same compound, the “Population Hoechst High Intensity Objects (%)” value [1] was 11%, the “Population Membrane Permeable-Phenotype (%)” value [1] was 6% and the “Population Mitochondria Different-Phenotype (%)” value [1] was 4%. For the same compound, the “Population Mitotic Cells (%)” value [1] was 86%, the “Population Normal (%)” value [1] was 88% and the “Population Pyknosed Nuclei (%)” value [1] was 20%. The “Population Tubulin-Different-Phenotype (%)” value [1] was 8%, the “Total Cell Count” value [1] was 675 and the “Population Apoptotic (%)” value [2] was 6%. For the same compound, the “Population Fragmented Nuclei (%)” value [2] was 7%, the “Population Healthy Nuclei (%)” value [2] was 87% and the “Population Hoechst High Intensity Objects (%)” value [2] was 2%. The “Population Membrane Permeable-Phenotype (%)” value [2] was 2%, the “Population Mitochondria Different-Phenotype (%)” value [2] was 10% and the “Population Mitotic Cells (%)” value [2] was 93%. The “Population Normal (%)” value [2] was 97%, the “Population Pyknosed Nuclei (%)” value [2] was 5% and the “Population Tubulin-Different-Phenotype (%)” value [2] was 14%. For the same compound, the “Total Cell Count” value [2] was 1750, the “Population Apoptotic (%)” value [3] was 21% and the “Population Fragmented Nuclei (%)” value [3] was 13%. The “Population Healthy Nuclei (%)” value [3] was 73%, the “Population Hoechst High Intensity Objects (%)” value [3] was 13% and the “Population Membrane Permeable-Phenotype (%)” value [3] was 3%. For the same compound, the “Population Mitochondria Different-Phenotype (%)” value [3] was 2%, the “Population Mitotic Cells (%)” value [3] was 78% and the “Population Normal (%)” value [3] was 86%. For the same compound, the “Population Pyknosed Nuclei (%)” value [3] was 12%, the “Population Tubulin-Different-Phenotype (%)” value [3] was 1% and the “Total Cell Count” value [3] was 751. The “Population Apoptotic (%)” value [4] was 11%, the “Population Fragmented Nuclei (%)” value [4] was 9% and the “Population Healthy Nuclei (%)” value [4] was 86%. For the same compound, the “Population Hoechst High Intensity Objects (%)” value [4] was 2%, the “Population Membrane Permeable-Phenotype (%)” value [4] was 0% and the “Population Mitochondria Different-Phenotype (%)” value [4] was 5%. The “Population Mitotic Cells (%)” value [4] was 88%, the “Population Normal (%)” value [4] was 97% and the “Population Pyknosed Nuclei (%)” value [4] was 4%. The “Population Tubulin-Different-Phenotype (%)” value [4] was 2%, the “Total Cell Count” value [4] was 1952 and the “Population Apoptotic (%)” value [5] was 28%. The “Population Fragmented Nuclei (%)” value [5] was 13%, the “Population Healthy Nuclei (%)” value [5] was 78% and the “Population Hoechst High Intensity Objects (%)” value [5] was 7%. For the same compound, the “Population Membrane Permeable-Phenotype (%)” value [5] was 7%, the “Population Mitotic Cells (%)” value [5] was 71% and the “Population Normal (%)” value [5] was 92%. For the same compound, the “Population Pyknosed Nuclei (%)” value [5] was 7%, the “Population Tubulin-Different-Phenotype (%)” value [5] was 9% and the “Total Cell Count” value [5] was 803. For the same compound, the “Population Apoptotic (%)” value [6] was 3%, the “Population Fragmented Nuclei (%)” value [6] was 20% and the “Population Healthy Nuclei (%)” value [6] was 77%. The “Population Hoechst High Intensity Objects (%)” value [6] was 5%, the “Population Membrane Permeable-Phenotype (%)” value [6] was 8% and the “Population Mitochondria Different-Phenotype (%)” value [6] was 3%. For the same compound, the “Population Mitotic Cells (%)” value [6] was 96%, the “Population Normal (%)” value [6] was 94% and the “Population Pyknosed Nuclei (%)” value [6] was 2%. For the same compound, the “Population Tubulin-Different-Phenotype (%)” value [6] was 24%, the “Total Cell Count” value [6] was 2555 and the “Population Apoptotic (%)” value [7] was 15%. For the same compound, the “Population Fragmented Nuclei (%)” value [7] was 14%, the “Population Healthy Nuclei (%)” value [7] was 78% and the “Population Hoechst High Intensity Objects (%)” value [7] was 6%. The “Population Membrane Permeable-Phenotype (%)” value [7] was 5%, the “Population Mitochondria Different-Phenotype (%)” value [7] was 2% and the “Population Mitotic Cells (%)” value [7] was 84%. For the same compound, the “Population Normal (%)” value [7] was 93%, the “Population Pyknosed Nuclei (%)” value [7] was 6% and the “Population Tubulin-Different-Phenotype (%)” value [7] was 3%. The “Total Cell Count” value [7] was 975, the “Population Apoptotic (%)” value [8] was 3% and the “Population Fragmented Nuclei (%)” value [8] was 29%. The “Population Healthy Nuclei (%)” value [8] was 68%, the “Population Hoechst High Intensity Objects (%)” value [8] was 3% and the “Population Membrane Permeable-Phenotype (%)” value [8] was 3%. The “Population Mitochondria Different-Phenotype (%)” value [8] was 1%, the “Population Mitotic Cells (%)” value [8] was 96% and the “Population Normal (%)” value [8] was 96%. The “Population Pyknosed Nuclei (%)” value [8] was 1%, the “Population Tubulin-Different-Phenotype (%)” value [8] was 4% and the “Total Cell Count” value [8] was 3379.
